One block for each compound: values may come before it. Activity calls are given as the source filed them. The rule behind the calls is not given here.
How the values were obtained:
Protein ENL = target: T1, Protein ENL (Homo sapiens, UniProt Q03111); experiment: Inhibition of human His-ENL YEATS domain and biotinylated H3K9ac peptide interaction by AlphaScreen assay
T1 sequence (Q03111 whole entry): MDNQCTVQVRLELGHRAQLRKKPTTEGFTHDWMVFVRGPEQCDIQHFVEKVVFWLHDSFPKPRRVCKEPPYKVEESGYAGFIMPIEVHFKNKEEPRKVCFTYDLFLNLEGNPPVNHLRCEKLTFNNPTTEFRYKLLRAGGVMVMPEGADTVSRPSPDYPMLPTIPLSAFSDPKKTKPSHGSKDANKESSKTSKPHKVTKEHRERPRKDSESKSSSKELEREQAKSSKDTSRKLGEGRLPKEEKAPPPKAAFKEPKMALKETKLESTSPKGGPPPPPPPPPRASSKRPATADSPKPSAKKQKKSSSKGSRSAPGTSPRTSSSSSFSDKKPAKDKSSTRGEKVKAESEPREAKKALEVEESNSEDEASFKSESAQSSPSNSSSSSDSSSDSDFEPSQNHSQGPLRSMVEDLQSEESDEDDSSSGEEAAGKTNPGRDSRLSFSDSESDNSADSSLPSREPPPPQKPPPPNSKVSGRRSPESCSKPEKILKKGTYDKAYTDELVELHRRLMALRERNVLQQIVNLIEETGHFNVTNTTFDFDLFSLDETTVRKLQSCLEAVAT

[1] = target: T2, YEATS domain-containing protein 4 (Homo sapiens, UniProt O95619); experiment: Inhibition of human His-GAS41 YEATS domain and biotinylated H3K27ac peptide interaction at 20 uM by AlphaScreen assay
T2 sequence (O95619 whole entry, the tested form may be a part): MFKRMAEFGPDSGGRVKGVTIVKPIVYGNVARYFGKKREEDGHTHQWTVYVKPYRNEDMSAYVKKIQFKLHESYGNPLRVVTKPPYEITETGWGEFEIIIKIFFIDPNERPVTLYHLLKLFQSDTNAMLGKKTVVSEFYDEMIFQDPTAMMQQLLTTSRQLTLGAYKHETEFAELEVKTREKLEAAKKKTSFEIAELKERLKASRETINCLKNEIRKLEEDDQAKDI

[2] = target: T3, Protein AF-9 (Homo sapiens) (UniProt P42568); experiment: Inhibition of human His-AF9 YEATS domain and biotinylated H3K9ac peptide interaction at 20 uM by AlphaScreen assay
T3 sequence (whole entry): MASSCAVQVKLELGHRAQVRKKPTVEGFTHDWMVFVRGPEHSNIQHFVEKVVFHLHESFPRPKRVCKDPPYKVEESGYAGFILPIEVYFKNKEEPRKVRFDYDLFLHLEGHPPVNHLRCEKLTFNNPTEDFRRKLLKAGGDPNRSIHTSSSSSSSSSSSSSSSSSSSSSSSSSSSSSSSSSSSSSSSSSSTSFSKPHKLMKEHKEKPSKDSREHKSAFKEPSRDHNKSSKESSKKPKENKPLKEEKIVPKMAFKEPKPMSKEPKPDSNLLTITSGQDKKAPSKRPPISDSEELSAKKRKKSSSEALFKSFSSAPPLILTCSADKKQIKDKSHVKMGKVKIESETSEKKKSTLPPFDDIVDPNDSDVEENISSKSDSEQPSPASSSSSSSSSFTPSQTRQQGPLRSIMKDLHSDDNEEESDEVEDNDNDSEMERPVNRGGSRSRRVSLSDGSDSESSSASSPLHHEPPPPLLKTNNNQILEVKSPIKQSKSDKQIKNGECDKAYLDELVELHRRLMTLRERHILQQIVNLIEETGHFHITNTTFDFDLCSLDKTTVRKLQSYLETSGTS

[3] = target: T4, YEATS domain-containing protein 2 (Homo sapiens) (UniProt Q9ULM3); experiment: Inhibition of human His-YEATS2 YEATS domain and biotinylated […] peptide interaction at 20 uM by AlphaScreen assay
T4 sequence (whole entry): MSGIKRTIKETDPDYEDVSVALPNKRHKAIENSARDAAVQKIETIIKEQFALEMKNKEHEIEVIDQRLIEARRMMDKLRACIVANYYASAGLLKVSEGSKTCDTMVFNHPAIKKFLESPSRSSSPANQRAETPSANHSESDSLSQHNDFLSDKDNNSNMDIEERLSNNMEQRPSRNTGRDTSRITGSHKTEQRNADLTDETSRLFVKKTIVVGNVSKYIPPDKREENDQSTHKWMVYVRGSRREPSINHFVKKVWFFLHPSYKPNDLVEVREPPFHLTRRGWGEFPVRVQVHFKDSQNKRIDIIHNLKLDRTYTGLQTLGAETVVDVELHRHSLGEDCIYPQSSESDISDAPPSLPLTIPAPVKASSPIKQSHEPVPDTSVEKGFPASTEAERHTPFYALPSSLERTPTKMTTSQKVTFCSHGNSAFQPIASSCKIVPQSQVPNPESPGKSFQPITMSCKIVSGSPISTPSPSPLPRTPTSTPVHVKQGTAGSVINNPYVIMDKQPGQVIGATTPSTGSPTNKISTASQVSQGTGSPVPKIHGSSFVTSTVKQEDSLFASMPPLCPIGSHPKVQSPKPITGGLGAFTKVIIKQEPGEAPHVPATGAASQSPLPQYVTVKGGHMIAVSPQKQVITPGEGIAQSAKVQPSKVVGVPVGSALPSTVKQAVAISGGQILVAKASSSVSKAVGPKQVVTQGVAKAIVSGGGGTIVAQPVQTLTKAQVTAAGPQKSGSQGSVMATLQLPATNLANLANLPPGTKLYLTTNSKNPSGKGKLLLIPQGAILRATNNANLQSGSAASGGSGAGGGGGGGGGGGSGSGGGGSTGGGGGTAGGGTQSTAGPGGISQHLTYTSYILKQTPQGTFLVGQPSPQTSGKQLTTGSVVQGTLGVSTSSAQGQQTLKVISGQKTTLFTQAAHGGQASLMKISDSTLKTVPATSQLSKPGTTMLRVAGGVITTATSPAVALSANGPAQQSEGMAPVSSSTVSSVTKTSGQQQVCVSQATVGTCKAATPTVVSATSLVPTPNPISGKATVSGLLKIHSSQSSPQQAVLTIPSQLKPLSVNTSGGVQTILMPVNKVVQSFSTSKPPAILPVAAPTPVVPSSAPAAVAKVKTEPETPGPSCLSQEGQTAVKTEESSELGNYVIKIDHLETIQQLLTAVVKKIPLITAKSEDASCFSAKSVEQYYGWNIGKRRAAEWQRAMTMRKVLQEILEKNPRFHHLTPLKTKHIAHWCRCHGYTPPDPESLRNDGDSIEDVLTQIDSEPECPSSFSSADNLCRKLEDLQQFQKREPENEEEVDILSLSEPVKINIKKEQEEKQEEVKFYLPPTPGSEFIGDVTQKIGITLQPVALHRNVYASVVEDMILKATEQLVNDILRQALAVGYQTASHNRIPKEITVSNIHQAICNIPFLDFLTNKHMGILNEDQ

[4] = target: T2, YEATS domain-containing protein 4; experiment: Inhibition of human His-GAS41 YEATS domain and biotinylated H3K27ac peptide interaction by AlphaScreen assay
In short: (§1)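 His-tagged YEATS domains were expressed in E. coli Rosetta-2 (DE3) pLysS and purified on Ni-NTA. Partners were biotinylated peptide on streptavidin donor and Ni2+-chelate acceptor beads: AF9 30 nM with H3K9ac, GAS41 100 nM with H3K27ac, YEATS2 100 nM with H3K27cr. Peptides at 30 nM, buffer 50 mM HEPES pH 7.4, 100 mM NaCl, 0.1% BSA, 0.05% CHAPS. Thirteen-point 3-fold series from 54 μM to 0.1 nM, 4–6 replicates, signal normalised to no-compound control, four-parameter fit.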

[5] = target: T5, YEATS domain-containing protein 2 (Homo sapiens, UniProt Q9ULM3); experiment: Inhibition of human His-YEATS2 YEATS domain and biotinylated […] peptide interaction by AlphaScreen assay; in short: as §1
T5 sequence (Q9ULM3 whole entry): T4 sequence (whole entry)

Protein AF-9 = target: T6, Protein AF-9 (Homo sapiens, UniProt P42568); experiment: Inhibition of human His-AF9 YEATS domain and biotinylated H3K9ac peptide interaction by AlphaScreen assay
T6 sequence (P42568 whole entry): T3 sequence (whole entry)

IC50 (Protein ENL): > 5 µM
SMILES: O=C(NCc1ccc(CN2CCC2)cc1)c1ccc2ncnn2c1

inhibition [1]: Active
inhibition [2]: Active
inhibition [3]: Active
IC50 [4]: > 54 µM
IC50 [5]: 18.5 µM
SMILES: O=C(NCc1ccc(CN2CCC2)cc1)c1ccc2nncn2c1

IC50 (Protein ENL): 0.185 µM
SMILES: CC1CCN1Cc1ccc(CNC(=O)c2ccc3nncn3c2)cc1 (stereo not drawn)

inhibition [1]: Active
inhibition [2]: Active
IC50 (Protein AF-9): 0.729 µM
inhibition [3]: Active
IC50 [4]: > 54 µM
IC50 [5]: > 54 µM
SMILES: O=C(NCc1ccc(CNc2ncc(F)cn2)cc1)c1ccc2nncn2c1

IC50 (Protein ENL): 0.636 µM
SMILES: O=C(NCc1ccc(CN2CCCCC2)cc1)c1ccc2nncn2c1

IC50 (Protein ENL): > 2 µM
SMILES: O=C(NCc1ccc(CNc2nc(F)ccc2F)cc1)c1ccc2nncn2c1

IC50 (Protein ENL): > 5 µM
SMILES: O=C(NCc1ccc(CNc2ccc(F)cn2)cc1)c1ccc2nncn2c1

IC50 (Protein ENL): > 5 µM
SMILES: Cc1cc2ncc(C(=O)NCc3ccc(CN4CCC4)cc3)cn2n1

IC50 (Protein ENL): > 1 µM
SMILES: CC(NC(=O)c1ccc2nncn2c1)c1ccc(CN2CCC2)cc1 (stereo not drawn)

Source: ChEMBL document CHEMBL4808215, “Discovery of Selective Small-Molecule Inhibitors for the ENL YEATS Domain” (J Med Chem, 2021)
